Measurements from article PMC5132079 (Clinical Pharmacology in Drug Development, 2016).
“Also recorded” adds a separate entry of the source. Read-outs that look alike come from different tables or passages of the source. Each block holds one molecule with its values, some of them ahead of it.

Experiments:
[1] = tested on: unrestrained male monkeys; details: nonclinical study, cited from earlier work
hERG channel = details: 5.28 μM [2.14 μg/mL]; HEK 293 cells; nonclinical studies; cited from earlier work
[2] = Drug exposure in monkey cardiovascular study; assay type: in vivo; details: 1000 mg/kg in monkeys vs 150 mg every 12 hours × 3 doses in humans
[3] = tested on: QTcF in clinical study subjects; details: 8 phase 1/2a studies, n = 245 subjects, cited from earlier work
[4] = tested on: UGT and cytochrome P450 (CYP) enzymes; details: in vitro; cited from earlier work
UGT1A1, UGT1A9 = details: to inactive glucuronide metabolites; cited from earlier work
[5] = tested on: QTcF interval in healthy subjects; experiment: Thorough QT study, continuous Holter monitoring, time-matched ΔΔQTcF; assay type: in vivo, human; details: for time of maximum effect of ΔΔQTcF: after dosing on day 2
Outline: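 3-period crossover: test compound 150 mg orally every 12 h ×3, placebo, or single 400-mg fluoroquinolone positive control; ≥21-day washouts. Continuous 12-lead 1000-Hz Holter; day −1 24-h baseline. Triplicate ECGs extracted 0.5–24 h after day-2 dose, lead II, blinded central reader; QT Fridericia-corrected; time-matched placebo-subtracted change (ΔΔQTcF) by repeated-measures ANCOVA with 90% CIs; concentration relation via linear mixed-effects model.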

HIV-1 = details: oral cabotegravir, early clinical studies; cited from earlier work
[6] = Plasma cabotegravir pharmacokinetics after third dose; assay type: in vivo; details: human, po, 150 mg; for AUC(0-t) / Tmax: oral 150 mg every 12 hours × 3 doses; for Tmax: median (range)
Outline: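 Healthy adults took oral test compound 150 mg (5 × 30-mg tablets) every 12 h for 3 doses, fasting ≥6 h before and 4 h after the third dose. Plasma was sampled predose and 0.5–24 h after the day-2 dose. Samples were protein-precipitated and run on HPLC-MS/MS (TurboIonSpray, MRM), range 25–25 000 ng/mL. Noncompartmental analysis gave Cmax, Tmax, AUC0–12 and AUC0–24.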

[7] = single dose 150 mg; ref unpublished data; cited from earlier work
[8] = cited from earlier work
[9] = cited from earlier work; remark: listed apart in the source
healthy subjects = experiment: Safety assessments; assay type: in vivo, human; details: for Alanine aminotransferase increased / Any adverse event / Blood creatine phosphokinase increased / Dermatitis contact / Headache / Nausea: safety population
Outline: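 Healthy adults aged 18–55 were crossed over between test compound (150 mg every 12 h ×3), placebo and a positive control, with ≥21-day washouts. Monitoring ran throughout and covered adverse events, laboratory tests, vital signs and physical examinations. Semisupine 12-lead safety ECGs were taken at 0, 3, 12 and 15 h on day 1, at 0 and 3 h on day 2, and at 24 h on day 3. Summaries were descriptive.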

[10] = Previous single-dose cabotegravir 150 mg pharmacokinetic study; assay type: in vivo, human
[11] = monkeys, 1000 mg/kg; nonclinical study; cited from earlier work
cardiac repolarization = details: prior studies; cited from earlier work
QTc in healthy subjects = details: randomized, placebo-controlled study of 20 healthy subjects; cited from earlier work
[12] = single dose 1000 mg/kg, within the first 2 hours of dosing
[13] = cabotegravir 150 mg every 12 hours × 3 doses
[14] = linear mixed-effects PK/pharmacodynamic model
[15] = supratherapeutic dose, 150 mg every 12 hours × 3 doses
[16] = 150 mg every 12 hours × 3 doses
[17] = single dose 150 mg, extrapolation from 30-mg data

AUC(0-t) ([6]; both, AUC0–12, geometric mean (CV,%) [90%CI], all subjects (n = 40)): 217 µg·h/mL
AUC(0-t) ([6]; both, AUC0–24, geometric mean (CV,%) [90%CI], all subjects (n = 40)): 386 µg·h/mL
Tmax ([6]; both, all subjects (n = 40)): ~2 h
Cmax ([6]; female): 25100 ng/mL
AUC(0-t) ([6]; female, AUC0–12, geometric mean (CV,%) [90%CI], women (n = 9)): 234 µg·h/mL
AUC(0-t) ([6]; female, AUC0–24, geometric mean (CV,%) [90%CI], women (n = 9)): 409 µg·h/mL
Tmax ([6]; female, women (n = 9)): 2 h
Cmax ([6]; male): 21900 ng/mL
AUC(0-t) ([6]; male, AUC0–12, geometric mean (CV,%) [90%CI], men (n = 31)): 213 µg·h/mL
AUC(0-t) ([6]; male, AUC0–24, geometric mean (CV,%) [90%CI], men (n = 31)): 380 µg·h/mL
Tmax ([6]; male, men (n = 31)): 2 h
geometric mean Cmax higher than after repeat 30 mg once daily ([10]; single dose 150 mg vs 30 mg once daily in HIV-infected subjects): 39%
predicted AUC0–∞ [10, 17]: 870 µg·h/mL
predicted Cmax [10, 17]: 21200 ng/mL
SMILES: C[C@H]1CO[C@@H]2Cn3cc(C(=O)NCc4ccc(F)cc4F)c(=O)c(O)c3C(=O)N12 [Cabotegravir]
ECG waveform or interval changes ([1]; single dose 1000 mg/kg): no electrocardiogram (ECG) waveform or interval changes
transient increase in heart rate [1, 12]: ~20%
transient increase in mean arterial pressure [1, 12]: ~6%
cardiovascular effects ([1]; single doses of 8 and 25 mg/kg): no effects
effects on hERG channel tail current (hERG channel): no different than those observed with vehicle
drug exposure (Cmax) in monkeys relative to present study [2]: 3 fold
overall mean difference in QTcF change from baseline between cabotegravir and placebo ([3]; 2540 postdose ECGs): –2.9 milliseconds
subjects with QTcF ≥ 480 milliseconds or change from baseline in QTcF of >60 milliseconds [3]: no subject
inhibition or induction of UGT and cytochrome P450 (CYP) enzymes [4]: has not been shown to inhibit or induce
metabolic pathway (UGT1A1, UGT1A9): metabolized via UDP‐glucuronosyltransferase (UGT) 1A1, with a secondary contribution from UGT1A9
time of maximum effect of ΔΔQTcF [5]: 8 h
point estimate for ΔΔQTcF at any point [5, 13]: ≤ 5 milliseconds
subjects with QTcF value > 450 milliseconds [5, 13]: not associated with any instances
subjects with changes from baseline in QTcF of >30 milliseconds [5, 13]: none of the subjects
ΔΔQTcF, mean ± SE ([5]; cabotegravir 150 mg every 12 hours × 3 doses minus placebo, 1 h): -0.37 ± 1.74 ms
ΔΔQTcF, mean ± SE ([5]; cabotegravir 150 mg every 12 hours × 3 doses minus placebo, 2 h): 0.44 ± 1.83 ms
ΔΔQTcF, mean ± SE ([5]; cabotegravir 150 mg every 12 hours × 3 doses minus placebo, 3 h): -0.62 ± 1.69 ms
ΔΔQTcF, mean ± SE ([5]; cabotegravir 150 mg every 12 hours × 3 doses minus placebo, 4 h): -0.37 ± 1.53 ms
ΔΔQTcF, mean ± SE ([5]; cabotegravir 150 mg every 12 hours × 3 doses minus placebo, 6.5 h): 0.50 ± 1.63 ms
ΔΔQTcF, mean ± SE ([5]; cabotegravir 150 mg every 12 hours × 3 doses minus placebo, 12 h): -0.34 ± 1.66 ms
ΔΔQTcF, mean ± SE ([5]; cabotegravir 150 mg every 12 hours × 3 doses minus placebo, 24 h): 1.13 ± 2.05 ms
upper limits of 2-sided 90% confidence intervals for ΔΔQTcF ([5]; cabotegravir 150 mg every 12 hours × 3 doses, all time points): < 10 milliseconds
subjects with QTcF value > 450 milliseconds ([5]; cabotegravir 150 mg every 12 hours × 3 doses, listed as cabotegravir): No subject
mean estimated intercept, ΔΔQTcF vs time-matched cabotegravir concentration [5, 14]: 1.382 milliseconds
relationship between cabotegravir plasma concentrations and ΔΔQTcF [5, 14]: no relationship; also recorded: no discernable concentration effect
effect on cardiac repolarization [5, 15]: no effect on cardiac repolarization
antiretroviral activity (HIV-1): potent antiretroviral activity
tolerability (HIV-1): generally well tolerated
geometric mean Cmax [7]: 10400 ng/mL
geometric mean plasma AUC0–∞ [7]: 418 µg·h/mL
median time to Cmax (Tmax) [7]: 2.5 h
dose proportionality of pharmacokinetics ([8]; 10 to 60 mg, previous work): dose‐proportional manner from 10 to 30 mg, but in a less than proportional manner from 30 to 60 mg
plasma half-life ([8]; oral cabotegravir): 40 h
dose proportionality of AUC(0–t), Cmax, Cτ, and Cmin ([8]; repeated administration for 14 days): Dose‐proportional increases
Cmax at steady state ([9]; clinically therapeutic dose 30 mg once daily): 7500 ng/mL
Cmax ([9]; repeat administration of 30 mg once daily in HIV-infected subjects): 7490 ng/mL
clinical laboratory values, vital signs, or safety ECG results (healthy subjects; [16]): No clinically significant trends
serious or grade 3 or 4 adverse events (healthy subjects; [16]): no serious or grade 3 or 4 adverse events
Alanine aminotransferase increased (healthy subjects; cabotegravir 150 mg (n = 40)): 1 (3) n (%)
Any adverse event (healthy subjects; cabotegravir 150 mg (n = 40)): 13 (33) n (%)
Blood creatine phosphokinase increased (healthy subjects; cabotegravir 150 mg (n = 40)): 0 n (%)
Dermatitis contact (healthy subjects; cabotegravir 150 mg (n = 40)): 6 (15) n (%)
Headache (healthy subjects; cabotegravir 150 mg (n = 40)): 1 (3) n (%)
Nausea (healthy subjects; cabotegravir 150 mg (n = 40)): 0 n (%)
Dermatitis contact (healthy subjects; cabotegravir 150 mg (n = 40), listed as cabotegravir): 6 n (%)
tolerability (healthy subjects; [15]): well tolerated
Cmax [11]: 67000 ng/mL

SMILES: C[C@@H]1CCO[C@H]2Cn3cc(C(=O)NCc4ccc(F)cc4F)c(=O)c(O)c3C(=O)N12 [dolutegravir]
effect on cardiac repolarization (cardiac repolarization): do not affect cardiac repolarization

SMILES: COc1c(N2C[C@@H]3CCCN[C@@H]3C2)c(F)cc2c(=O)c(C(=O)O)cn(C3CC3)c12 [Moxifloxacin, moxifloxacin, reference compound]
time of maximum effect of ΔΔQTcF [5]: 8 h
ΔΔQTcF, mean ± SE ([5]; moxifloxacin 400 mg single dose minus placebo, 0.5 h): 5.40 ± 2.05 ms
ΔΔQTcF, mean ± SE ([5]; moxifloxacin 400 mg single dose minus placebo, 1 h): 8.75 ± 1.79 ms
ΔΔQTcF, mean ± SE ([5]; moxifloxacin 400 mg single dose minus placebo, 2 h): 11.67 ± 1.88 ms
ΔΔQTcF, mean ± SE ([5]; moxifloxacin 400 mg single dose minus placebo, 3 h): 10.49 ± 1.73 ms
ΔΔQTcF, mean ± SE ([5]; moxifloxacin 400 mg single dose minus placebo, 4 h): 11.81 ± 1.57 ms
ΔΔQTcF, mean ± SE ([5]; moxifloxacin 400 mg single dose minus placebo, 6.5 h): 10.08 ± 1.68 ms
ΔΔQTcF, mean ± SE ([5]; moxifloxacin 400 mg single dose minus placebo, 8 h (maximum observed)): 13.03 ± 1.63 ms
ΔΔQTcF, mean ± SE ([5]; moxifloxacin 400 mg single dose minus placebo, 12 h): 7.79 ± 1.69 ms
ΔΔQTcF, mean ± SE ([5]; moxifloxacin 400 mg single dose minus placebo, 24 h): 6.53 ± 2.10 ms
lower limit of the 90%CI for ΔΔQTcF ([5]; moxifloxacin 400 mg, at several times): > 5 millisecond
time of first peak of placebo-adjusted QTcF change from baseline (QTc in healthy subjects): 4 h
time of second increase in QTc (QTc in healthy subjects): 8 h
Alanine aminotransferase increased (healthy subjects; moxifloxacin 400 mg (n = 36)): 0 n (%)
Any adverse event (healthy subjects; moxifloxacin 400 mg (n = 36)): 12 (33) n (%)
Blood creatine phosphokinase increased (healthy subjects; moxifloxacin 400 mg (n = 36)): 1 (3) n (%)
Dermatitis contact (healthy subjects; moxifloxacin 400 mg (n = 36)): 2 (6) n (%)
Headache (healthy subjects; moxifloxacin 400 mg (n = 36)): 2 (6) n (%)
Nausea (healthy subjects; moxifloxacin 400 mg (n = 36)): 2 (6) n (%)
Dermatitis contact (healthy subjects; moxifloxacin 400 mg (n = 36), listed as moxifloxacin): 2 n (%)
